EBV gp42 block – blocks Epstein-Barr virus glycoprotein 42 binding | AID 1085 | Fluorescence polarization binding assay, mP read-out | actives 0.42% (n = 220,000) | Q1HVG2 | inhibition, % (tested at 21.74 µM); in the data active means inhibition above about 50%
Target sequence (Q1HVG2 whole entry, looked up): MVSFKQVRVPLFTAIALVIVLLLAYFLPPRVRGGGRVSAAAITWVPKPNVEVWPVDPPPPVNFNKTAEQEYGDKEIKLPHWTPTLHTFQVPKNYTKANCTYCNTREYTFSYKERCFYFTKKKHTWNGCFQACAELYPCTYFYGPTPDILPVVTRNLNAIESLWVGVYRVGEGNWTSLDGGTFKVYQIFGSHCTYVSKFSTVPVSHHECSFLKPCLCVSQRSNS
CHOP inh – blocks CHOP induction under ER stress; CHO-K1 CHOP-promoter luciferase, tunicamycin-induced, 15-18 h; inhibition, % at 10 µM; actives 3.8% (n = 220,000);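 active means compounds that reduced the stress-induced luciferase reporter signal by more than about 70% of percent inhibition, limit read from the data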;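 further: 0% = tunicamycin plus vehicle and 100% = wells without tunicamycin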
GRIN3A LBD mod – NR3A (human) ligand-binding domain modulation | NR3A LBD differential scanning fluorimetry, Tm shift; 0% = protein alone, 100% = glycine-bound protein | Tm shift relative to glycine control, % at 25 µM | actives 2.5% (n = 340,000) | AID 1259313;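 active means melting temperature shift of at least 10% of the positive control shift, at one fixed dose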
MPTP inh – inhibitors of mitochondrial permeability transition pore. isolated mouse mitochondria, Ca2+ swelling absorbance, 30 min. AID 602449. inhibition, % at 10 µM. actives 1.4% (n = 360,000);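 active means inhibition of 50% or more, scaled per plate between neutral and stimulator controls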;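 further: 0% = DMSO wells given calcium and 100% = 1 mM EGTA wells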
WT yeast gro inh – growth inhibition of WT yeast, mitochondrial fusion screen | inhibition, % at 10 µM | actives 2.1% (n = 190,000) | mitochondrial fusion phenotypic screen, WT strain; in the data active means inhibition above about 58%; tested in S. cerevisiae
TbMetRS inhib – blocks T. brucei methionyl-tRNA synthetase activity; inhibition, % at 11.9 µM; purified T. brucei MetRS, ATP depletion, Kinase-Glo luminescence; actives 0.4% (n = 360,000);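 active means inhibition above a per-plate cutoff of the control wells' mean inhibition plus 3 SD, cut at about 5.5% in these data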;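 further: 0% = DMSO wells median and 100% = median of wells with control inhibitor compound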
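Assay system: T. brucei methionyl-tRNA synthetase, purified | Medium: HEPES buffer with MgCl2, KCl, DTT, spermine, BSA, pyrophosphatase | Compound: 11.9 µM single point | Incubation: 15 min enzyme-compound preincubation, 2 h reaction, 10 min detection, 25 °C | Measured by: Kinase-Glo luciferase luminescence reporting remaining unconsumed ATP | Measure: % inhibition normalized to control-well medians | Replication: Singlicate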
The depositor's hits bear a star; i = inactive; x = no result given. Compounds with a hit are over-represented: about 6.4% of the library has one in this group of screens.

SMILES	EBV gp42 block	CHOP inh	GRIN3A LBD mod	MPTP inh	WT yeast gro inh	TbMetRS inhib
N#Cc1cc(C(=O)c2ccccc2OCC(=O)Nc2ccccc2Cl)cn(C2CCCCC2)c1=O	-9	21	1	1	10	-1
COc1ccc(C(=O)OCC(=O)Nc2nc3c(F)c(F)c(F)cc3s2)cc1OC	-4	-11	1	0	11	0
Cc1cc(Cl)ccc1OCCCC(=O)NN	1	13	1	-3	5	0
CN(C)CCOc1ccc(-c2c(-c3ccsc3)sc3ccccc23)cc1	x	x	-3	0	x	0
Cc1cc2cc(CCNC(=O)c3ccc(S(=O)(=O)N4CCOCC4)cc3)c(=O)[nH]c2cc1C	-9	71*	0	1	-6	-1
O=C(c1cccs1)N1CCC(c2nc(-c3ccc(S(=O)(=O)N4CCOCC4)cc3)no2)CC1	-16	32	-2	7	-5	0
CC(=O)N=c1sc2cc(C)ccc2n1C	-11	12	0	0	-13	-1
O=C(N1CCOCC1)N1c2ccccc2Sc2ccccc21	-1	30	x	1	26	0
Cc1ccc(Cl)cc1N1CCN(Cc2nnnn2C2CCCCC2)CC1	-5	65	-7	0	74*	0
N=c1oc2cc(O)ccc2cc1C(=O)Nc1ccccn1	77*	-12	x	x	-5	x
Cc1cc(C)n(-c2ccc(C(=O)Nc3cccc([N+](=O)[O-])c3)cc2)n1	-10	-16	19*	2	-7	0
COc1ccc(NC(=O)c2ccc3c(c2)OCO3)cc1Cl	-13	-14	26*	3	7	0
COc1ccc(-c2nnc(SCC(=O)N3CCCC3=O)n2N)cc1OC	x	x	19*	-2	x	0
COCCn1c(C)cc(C(=O)CSc2nnc3ccccn23)c1C	1	41	-2	0	9	0
Cc1ccc(C)c(NC(=O)c2ccccc2C(=O)c2ccccc2)c1	-9	23	x	-1	63*	-1
O=C(Nc1cccc(S(=O)(=O)NC2=NCCC2)c1)c1cc(-c2ccco2)nc2ccccc12	82*	15	-3	3	x	1
COc1cc(C(=O)Nc2ccc3c(c2)OCCO3)ccc1OC(F)F	2	25	4	0	-2	-2
O=C(COc1ccc(CO)cc1Cl)Nc1ccc(F)cc1	1	33	1	2	7	0
O=Nc1c(O)n(Cc2ccc(Cl)cc2)c2ccccc12	42	16	-10	6	15	0
Cc1ccc(Nc2nc(N)c([N+](=O)[O-])c(NCc3ccco3)n2)cc1C	-9	79*	-1	6	72*	0
Cc1cc(C)n(CCc2nc(-c3ccc(F)cc3)cs2)n1	-10	32	3	0	7	-1
COc1ccc(C2CC(c3ccc(C(F)(F)F)cc3)=NN2c2ccc(S(N)(=O)=O)cc2)cc1 (stereo not given)	x	x	107*	2	x	0
CCN(CC)c1ccc(/C=N/Nc2nc3ccccc3[nH]2)cc1	-7	i	-4	12	79*	0
C#CC(CC)(CC)NC(=O)c1nn(-c2ccccc2Cl)c(C)cc1=O	x	x	0	0	x	0
N#CCCN(C(=O)CN1CCN(S(=O)(=O)c2ccc(Cl)s2)CC1)c1ccc(F)cc1	x	x	0	0	x	0
SMILES	EBV gp42 block	CHOP inh	GRIN3A LBD mod	MPTP inh	WT yeast gro inh	TbMetRS inhib
Cc1cc(C(=O)Nc2cccc(O)c2)c(C)o1	0	0	17*	0	-9	0
CCOC(=O)c1c(NC(=S)NC(=O)c2ccc(Cn3cc(Cl)cn3)o2)sc2c1CCC(C)C2 (stereo not given)	-12	77*	-4	1	-4	0
COc1ccc(CC(=O)Nc2nn(C)c3nc4c(C)cccc4cc23)cc1	-7	81*	1	2	x	-1
C(=N\Nc1nc2ccccc2s1)/c1ccccn1	2	101*	-2	x	x	x
CN(C)c1ccc(S(=O)(=O)NCC(=O)OCC(=O)Nc2cc(Cl)cc(Cl)c2)cc1[N+](=O)[O-]	-6	67	18*	6	-1	1
CC(C)c1ccc(/C=C/C(=O)n2nnc3ccccc32)cc1	85*	-34	2	-2	16	-1

Compound activity deposited in PubChem BioAssay by several laboratories.
